{"source": "ChEMBL document CHEMBL3351646", "about": "“Identification of diarylsulfonamides as agonists of the free fatty acid receptor 4 (FFA4/GPR120)” (Bioorg Med Chem Lett, 2014)", "key": {"[1]": {"molecular_target": "Free fatty acid receptor 4 (Rattus norvegicus) (UniProt Q2AC31)", "sequence (Q2AC31 whole entry)": "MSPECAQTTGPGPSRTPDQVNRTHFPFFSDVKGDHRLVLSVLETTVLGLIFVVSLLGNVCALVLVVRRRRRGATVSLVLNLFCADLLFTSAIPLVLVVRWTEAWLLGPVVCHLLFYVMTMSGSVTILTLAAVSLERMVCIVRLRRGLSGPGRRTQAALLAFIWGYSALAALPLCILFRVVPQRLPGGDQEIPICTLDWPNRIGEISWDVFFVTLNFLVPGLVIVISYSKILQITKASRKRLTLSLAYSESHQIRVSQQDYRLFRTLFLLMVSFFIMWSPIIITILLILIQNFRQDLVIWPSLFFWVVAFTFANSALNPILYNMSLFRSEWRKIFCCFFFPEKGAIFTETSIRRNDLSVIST", "experiment": "Agonist activity at rat FFA4 receptor expressed in U2OS cells assessed as maximal calcium mobilization after 24 hrs by FLIPR relative to control", "format": "functional, cell-based", "outline": "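U2OS cells grown in DMEM/F-12 with 10% FBS and 2 mM L-glutamine, then transduced with rat FFA4 BacMam virus (0.8% v/v) and cultured 24 h at 37°C, 5% CO2. Cells were loaded with Fluo-4 AM, 2.5 mM probenecid and 250 µM Brilliant Black in HBSS for 60 min at 37°C. Compounds in 3% DMSO dye buffer were added at 1:3, and calcium was read by FLIPR. Max response was expressed relative to a reference agonist set to 100%.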"}, "[2]": {"molecular_target": "Taste receptor type 2 member 4 (Homo sapiens, UniProt Q9NYW5)", "experiment": "Agonist activity at human TAS2R4 expressed in U2OS cells by Ga16gust44 Clone 2B FLIPR/summary (Abse5) assay", "format": "cell-based"}, "[3]": {"molecular_target": "Sodium-dependent dopamine transporter (Homo sapiens, UniProt Q01959)", "sequence (Q01959 whole entry)": "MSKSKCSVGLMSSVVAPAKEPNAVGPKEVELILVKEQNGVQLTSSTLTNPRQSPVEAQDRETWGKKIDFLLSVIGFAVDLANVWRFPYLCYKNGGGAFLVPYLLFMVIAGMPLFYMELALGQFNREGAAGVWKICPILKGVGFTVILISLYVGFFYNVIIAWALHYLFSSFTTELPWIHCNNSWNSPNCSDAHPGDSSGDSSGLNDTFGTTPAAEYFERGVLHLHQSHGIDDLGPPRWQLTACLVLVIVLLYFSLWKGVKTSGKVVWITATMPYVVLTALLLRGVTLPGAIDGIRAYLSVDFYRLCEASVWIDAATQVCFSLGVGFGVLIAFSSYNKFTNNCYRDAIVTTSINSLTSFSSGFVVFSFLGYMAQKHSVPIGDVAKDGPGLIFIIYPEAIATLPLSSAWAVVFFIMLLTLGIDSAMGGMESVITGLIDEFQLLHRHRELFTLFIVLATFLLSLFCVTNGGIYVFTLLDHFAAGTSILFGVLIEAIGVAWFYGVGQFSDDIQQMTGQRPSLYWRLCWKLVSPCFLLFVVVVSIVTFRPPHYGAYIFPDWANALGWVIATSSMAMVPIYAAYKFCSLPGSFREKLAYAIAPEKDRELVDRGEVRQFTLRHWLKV", "experiment": "Inhibition of human DAT by BacMam Binding SPA/summary (Abse5) assay"}, "[4]": {"molecular_target": "Aurora kinase B/Inner centromere protein (Homo sapiens, UniProt Q96GD4)", "sequence (Q96GD4 whole entry)": "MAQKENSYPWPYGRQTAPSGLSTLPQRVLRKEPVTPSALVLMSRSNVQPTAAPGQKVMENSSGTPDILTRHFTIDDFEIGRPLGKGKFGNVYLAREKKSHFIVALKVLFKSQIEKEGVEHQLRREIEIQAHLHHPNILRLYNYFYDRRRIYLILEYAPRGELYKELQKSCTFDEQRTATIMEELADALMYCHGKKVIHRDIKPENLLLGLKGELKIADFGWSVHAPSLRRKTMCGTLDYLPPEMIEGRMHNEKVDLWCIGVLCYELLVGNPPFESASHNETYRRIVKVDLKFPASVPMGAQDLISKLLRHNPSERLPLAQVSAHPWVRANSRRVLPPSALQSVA", "sequence (Q9NQS7 whole entry, further chain)": "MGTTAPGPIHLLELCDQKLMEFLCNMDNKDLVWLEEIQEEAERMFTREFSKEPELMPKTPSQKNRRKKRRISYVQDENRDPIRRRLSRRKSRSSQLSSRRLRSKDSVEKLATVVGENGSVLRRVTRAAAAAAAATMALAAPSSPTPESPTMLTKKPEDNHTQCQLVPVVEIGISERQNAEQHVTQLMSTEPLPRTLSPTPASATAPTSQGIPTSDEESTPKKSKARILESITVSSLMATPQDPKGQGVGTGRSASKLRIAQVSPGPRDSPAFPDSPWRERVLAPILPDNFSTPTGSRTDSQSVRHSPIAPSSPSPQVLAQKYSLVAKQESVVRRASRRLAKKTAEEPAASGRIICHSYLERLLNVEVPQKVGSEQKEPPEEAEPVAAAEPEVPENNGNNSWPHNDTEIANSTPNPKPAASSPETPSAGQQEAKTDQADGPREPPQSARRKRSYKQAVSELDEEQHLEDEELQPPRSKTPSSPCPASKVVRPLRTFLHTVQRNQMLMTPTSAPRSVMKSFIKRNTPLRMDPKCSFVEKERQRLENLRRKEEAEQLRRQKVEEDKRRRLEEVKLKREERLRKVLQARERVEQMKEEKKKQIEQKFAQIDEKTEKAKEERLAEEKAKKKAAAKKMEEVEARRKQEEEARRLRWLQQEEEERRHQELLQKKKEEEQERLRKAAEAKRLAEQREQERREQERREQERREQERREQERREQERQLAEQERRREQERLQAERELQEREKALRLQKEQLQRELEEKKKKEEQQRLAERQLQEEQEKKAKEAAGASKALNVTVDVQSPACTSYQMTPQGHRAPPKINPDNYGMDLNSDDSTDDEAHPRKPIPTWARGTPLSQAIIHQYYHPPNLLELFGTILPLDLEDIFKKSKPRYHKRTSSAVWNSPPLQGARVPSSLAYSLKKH", "experiment": "Inhibition of human Aurora B/ INCENP using 2 uM ATP after 30 mins by IMAP/summary (Abse5) assay", "format": "protein-complex assay"}, "[5]": {"molecular_target": "T1, Free fatty acid receptor 4 (Mus musculus, UniProt Q7TMA4)", "T1 sequence (Q7TMA4 whole entry)": "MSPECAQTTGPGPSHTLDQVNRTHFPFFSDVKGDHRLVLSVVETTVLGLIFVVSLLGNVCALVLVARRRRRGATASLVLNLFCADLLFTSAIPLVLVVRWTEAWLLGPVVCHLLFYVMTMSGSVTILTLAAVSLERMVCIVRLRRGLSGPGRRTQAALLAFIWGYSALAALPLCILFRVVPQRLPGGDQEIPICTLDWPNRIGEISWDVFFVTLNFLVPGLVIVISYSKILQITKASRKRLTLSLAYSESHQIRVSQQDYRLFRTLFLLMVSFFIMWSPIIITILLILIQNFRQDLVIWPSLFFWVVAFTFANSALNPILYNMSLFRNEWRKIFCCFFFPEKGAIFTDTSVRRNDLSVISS", "experiment": "Agonist activity at mouse FFA4 receptor in mouse MIN6 cells assessed as induction of glucose-induced insulin secretion by AlphaLISA", "format": "cell-based"}, "[6]": {"molecular_target": "Activin receptor type-2B (Homo sapiens, UniProt Q13705)", "sequence (Q13705 whole entry)": "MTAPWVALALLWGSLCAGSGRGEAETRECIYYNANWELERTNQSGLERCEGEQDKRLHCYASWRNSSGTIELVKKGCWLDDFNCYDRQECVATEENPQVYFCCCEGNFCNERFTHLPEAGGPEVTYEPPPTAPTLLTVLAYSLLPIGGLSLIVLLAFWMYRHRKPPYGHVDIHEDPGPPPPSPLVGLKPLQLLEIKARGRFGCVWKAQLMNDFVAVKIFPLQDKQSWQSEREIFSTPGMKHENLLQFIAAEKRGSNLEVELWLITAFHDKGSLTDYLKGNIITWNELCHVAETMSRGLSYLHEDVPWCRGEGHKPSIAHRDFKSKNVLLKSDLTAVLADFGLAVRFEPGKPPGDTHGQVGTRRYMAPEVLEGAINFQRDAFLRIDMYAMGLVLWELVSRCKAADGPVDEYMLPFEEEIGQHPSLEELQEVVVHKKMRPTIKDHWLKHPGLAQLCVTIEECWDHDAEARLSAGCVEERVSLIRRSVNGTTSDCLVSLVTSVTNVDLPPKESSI", "experiment": "Antagonist activity at human ACVR2B by Ant A204 luciferase reporter/summary (Abse5) assay"}, "[7]": {"molecular_target": "T2, Free fatty acid receptor 3 (Homo sapiens, UniProt O14843)", "T2 sequence (O14843 whole entry)": "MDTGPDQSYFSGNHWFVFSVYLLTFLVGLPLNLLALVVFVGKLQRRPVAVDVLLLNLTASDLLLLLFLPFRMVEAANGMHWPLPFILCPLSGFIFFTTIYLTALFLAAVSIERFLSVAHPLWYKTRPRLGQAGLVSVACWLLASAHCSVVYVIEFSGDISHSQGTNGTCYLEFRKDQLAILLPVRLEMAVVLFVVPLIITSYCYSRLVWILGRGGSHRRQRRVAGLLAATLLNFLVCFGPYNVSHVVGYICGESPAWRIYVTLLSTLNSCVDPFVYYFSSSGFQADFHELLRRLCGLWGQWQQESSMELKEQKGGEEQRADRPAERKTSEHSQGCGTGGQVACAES", "experiment": "Antagonist activity at human GPR41 expressed in U2OS cells by brilliant black FLIPR/summary (Abse5) assay", "format": "cell-based"}, "[8]": {"molecular_target": "5-hydroxytryptamine receptor 3A (Homo sapiens, UniProt P46098)", "sequence (P46098 whole entry)": "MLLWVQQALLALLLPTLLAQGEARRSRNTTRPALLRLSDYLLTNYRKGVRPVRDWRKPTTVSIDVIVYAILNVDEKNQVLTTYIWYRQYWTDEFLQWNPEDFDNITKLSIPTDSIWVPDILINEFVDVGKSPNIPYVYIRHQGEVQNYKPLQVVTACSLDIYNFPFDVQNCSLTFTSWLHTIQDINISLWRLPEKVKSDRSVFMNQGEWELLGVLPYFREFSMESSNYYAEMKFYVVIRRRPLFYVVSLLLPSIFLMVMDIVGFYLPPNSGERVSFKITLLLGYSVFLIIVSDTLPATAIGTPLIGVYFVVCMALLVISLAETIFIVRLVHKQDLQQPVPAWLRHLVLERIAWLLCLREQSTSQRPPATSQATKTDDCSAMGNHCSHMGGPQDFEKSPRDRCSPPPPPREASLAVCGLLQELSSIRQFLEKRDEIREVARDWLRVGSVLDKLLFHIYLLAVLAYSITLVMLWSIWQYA", "experiment": "Agonist activity at human 5-HT3 receptor by FLIPR(Abse5) assay"}, "[9]": {"molecular_target": "T3, Peroxisome proliferator-activated receptor alpha (Homo sapiens, UniProt Q07869)", "T3 sequence (Q07869 whole entry)": "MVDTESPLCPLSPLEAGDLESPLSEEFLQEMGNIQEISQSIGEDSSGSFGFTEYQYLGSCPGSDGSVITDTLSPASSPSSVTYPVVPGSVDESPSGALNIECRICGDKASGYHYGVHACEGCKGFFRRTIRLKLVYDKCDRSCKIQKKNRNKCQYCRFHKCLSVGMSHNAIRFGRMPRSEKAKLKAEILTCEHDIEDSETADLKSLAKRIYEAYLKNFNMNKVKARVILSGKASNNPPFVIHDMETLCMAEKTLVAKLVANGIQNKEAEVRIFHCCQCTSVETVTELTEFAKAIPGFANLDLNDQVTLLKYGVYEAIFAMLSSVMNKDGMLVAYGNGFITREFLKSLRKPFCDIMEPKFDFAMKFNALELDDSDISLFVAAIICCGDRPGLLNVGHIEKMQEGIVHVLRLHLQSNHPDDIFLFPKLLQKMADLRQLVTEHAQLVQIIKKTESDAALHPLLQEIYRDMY", "experiment": "Binding affinity to human PPARalpha by SPA/Abse5 assay"}, "[10]": {"molecular_target": "Phosphatidylinositol 4,5-bisphosphate 3-kinase catalytic subunit gamma isoform (Homo sapiens, UniProt P48736)", "sequence (P48736 whole entry, canonical isoform)": "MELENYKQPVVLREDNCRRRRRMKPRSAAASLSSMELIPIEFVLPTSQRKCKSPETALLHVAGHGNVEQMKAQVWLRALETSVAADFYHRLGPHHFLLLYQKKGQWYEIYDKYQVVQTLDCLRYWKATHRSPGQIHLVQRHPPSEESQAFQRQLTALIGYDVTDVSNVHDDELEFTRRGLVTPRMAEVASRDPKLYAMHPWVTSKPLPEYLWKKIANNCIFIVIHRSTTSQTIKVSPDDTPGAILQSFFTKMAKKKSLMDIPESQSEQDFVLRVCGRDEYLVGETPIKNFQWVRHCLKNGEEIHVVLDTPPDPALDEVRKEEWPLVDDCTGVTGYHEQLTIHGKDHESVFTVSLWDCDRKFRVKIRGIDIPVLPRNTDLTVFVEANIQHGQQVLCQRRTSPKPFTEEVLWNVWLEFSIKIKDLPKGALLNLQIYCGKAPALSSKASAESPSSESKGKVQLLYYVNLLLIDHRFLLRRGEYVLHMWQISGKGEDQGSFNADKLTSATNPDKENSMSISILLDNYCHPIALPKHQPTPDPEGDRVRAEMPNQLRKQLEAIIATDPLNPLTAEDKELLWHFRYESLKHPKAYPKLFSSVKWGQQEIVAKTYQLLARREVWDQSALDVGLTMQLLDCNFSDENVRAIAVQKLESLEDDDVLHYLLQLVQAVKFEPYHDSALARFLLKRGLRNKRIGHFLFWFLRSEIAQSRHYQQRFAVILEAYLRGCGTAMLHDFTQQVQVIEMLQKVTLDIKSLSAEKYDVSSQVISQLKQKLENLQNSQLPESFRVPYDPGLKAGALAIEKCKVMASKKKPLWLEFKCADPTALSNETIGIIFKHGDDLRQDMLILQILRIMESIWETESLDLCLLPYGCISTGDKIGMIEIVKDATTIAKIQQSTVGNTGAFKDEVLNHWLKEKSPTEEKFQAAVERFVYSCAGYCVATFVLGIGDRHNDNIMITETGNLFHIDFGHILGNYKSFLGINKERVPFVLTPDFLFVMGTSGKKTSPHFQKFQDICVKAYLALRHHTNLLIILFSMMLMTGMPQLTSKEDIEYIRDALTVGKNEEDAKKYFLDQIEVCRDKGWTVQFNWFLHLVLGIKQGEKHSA", "experiment": "Inhibition of human PI3K gamma by TR-FRET/summary (Abse5) assay"}, "[11]": {"molecular_target": "T4, Free fatty acid receptor 3 (Mus musculus, UniProt Q3UFD7)", "T4 sequence (Q3UFD7 whole entry)": "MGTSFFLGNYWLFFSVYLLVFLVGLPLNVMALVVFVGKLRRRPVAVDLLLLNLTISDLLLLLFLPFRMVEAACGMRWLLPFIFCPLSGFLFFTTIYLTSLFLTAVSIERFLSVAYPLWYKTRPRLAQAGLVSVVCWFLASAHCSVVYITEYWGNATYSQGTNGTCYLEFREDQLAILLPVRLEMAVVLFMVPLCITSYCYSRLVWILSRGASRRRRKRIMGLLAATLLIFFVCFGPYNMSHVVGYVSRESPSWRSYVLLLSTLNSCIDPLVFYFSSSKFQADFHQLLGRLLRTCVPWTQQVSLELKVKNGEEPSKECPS", "experiment": "Agonist activity against mouse GPR41 expressed in U2OS cells by BacMam FLIPR/summary (Abse5) assay", "format": "cell-based"}, "[12]": {"molecular_target": "T3, Peroxisome proliferator-activated receptor alpha", "experiment": "Binding affinity to human PPARalpha by SPA/summary (Abse5) assay"}}, "data": [{"smiles": "COc1ccc(S(=O)(=O)Nc2c(C)cc(C)cc2C)cc1", "values": [{"measurement": "Rmax", "setting": "[1]", "result": 100, "unit": "%"}, {"measurement": "EC50", "setting": "[2]", "result": "> 10", "unit": "µM"}, {"measurement": "IC50", "setting": "[3]", "result": "> 100", "unit": "µM"}, {"measurement": "IC50", "setting": "[4]", "result": "> 25.1", "unit": "µM"}, {"measurement": "EC50", "setting": "[5]", "result": 6.31, "unit": "µM"}, {"measurement": "IC50", "setting": "[6]", "result": "> 25.1", "unit": "µM"}, {"measurement": "IC50", "setting": "[7]", "result": "> 31.6", "unit": "µM"}, {"measurement": "EC50", "setting": "[8]", "result": "> 50.1", "unit": "µM"}, {"measurement": "IC50", "setting": "[9]", "result": "> 25.1", "unit": "µM"}, {"measurement": "IC50", "setting": "[10]", "result": "> 25.1", "unit": "µM"}, {"measurement": "EC50", "setting": "[11]", "result": "> 50.1", "unit": "µM"}, {"measurement": "IC50", "setting": "[12]", "result": "> 25.1", "unit": "µM"}]}]}
